Test system: MS2 coat protein
Assay: apparent Kd, MS2 coat protein; higher = weaker binding; RNA-MaP array; FMN 200 µM where present
How it was run: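 The apparent Kd comes from binding curves fitted cluster by cluster, filtered, and summarised as a median. Those curves followed SNAP-549-labelled MS2 coat protein from 0.7 or 1.5 nM, doubling to 3 µM, on Illumina sequencing-chip clusters where stalled E. coli RNA polymerase had transcribed the designs, without and then with constant ligand. The buffer was 100 mM Tris-HCl pH 7.5, 80 mM KCl, 4 mM MgCl2, BSA, DTT, yeast tRNA and Tween-20, and green signal was normalised to red-channel RNA signal and control-cluster median Fmax.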

[1] = designed as: OFF switch for flavin mononucleotide, no ligand
[2] = ligand present: flavin mononucleotide, designed as: OFF switch for flavin mononucleotide
[3] = designed as: ON switch for flavin mononucleotide, no ligand
[4] = ligand present: flavin mononucleotide, designed as: ON switch for flavin mononucleotide

Row | Sequence | apparent Kd [1] [µM] | apparent Kd [2] [µM] | apparent Kd [3] [µM] | apparent Kd [4] [µM]
1 | UUAUACUGAGAGAAGGUUCAAACUACAUAUUGCAUACAUGAGGAUCACCCAUGUUGGUGAAUAAGAAAGGAUAUUUUACUGUAU | 0.0392 | 0.0279 | – | –
2 | AUCCGACAUGAGGAUCACCCAUGUCAGGAUAUGGACUGACAUCGAAAGGAUGGAAGAACCAGAAGGGACUGGGC | 0.0282 | 0.0485 | – | –
3 | UCUAUGCAGACCCUUAUAAAACAUGAGGAUCACCCAUGUGAGAGAAGGGCCUAACGGCAGAGAAGGCAGGAUAUCUUAUGAUGG | 0.00746 | 0.0129 | – | –
4 | CGUCGAAAUGUAGGAUAUCUGCACGAUUAGUGCAGAGAAGGACAUGAGGAUCACCCAUGUAGAUCACGACGAAUUAAUUUAAUU | 0.0607 | 0.48 | – | –
5 | AUUAUACAUGAGGAUCACCCAUGUCAACAAAGUCGAGGAUAUGGGCAAAUAAAAUAAGAACCAGAAGGCGAAUAAU | – | – | 0.238 | 0.061
6 | GCUGCAUAGGCAGGAUAUGCAACAAUUCGAAUAAAAUAUAACGAAUUGACAUGAGGAUCACCCAUGUAGAAGGGCCUGUGCAGU | 0.0186 | 0.02 | – | –
7 | ACUAUACGAGGAUAUGCUGUCAGUACUCAGAGGUUAAUGUGACAUGAGGAUCACCCAUGUAGAAGGCGUUUACU | 0.0343 | 0.0238 | – | –
8 | AGUAGUUCAGGAUAUGAUGUAUGUUACAUGAGGAUCACCCAUGUAGGUCCUUGAAUUGUAUCAGAAGGGAAUAUCU | 0.258 | 0.281 | – | –
9 | AUUUAUGGCCAGAAGGACAUGAGGAUCACCCAUGUAGGAUAUGGACGAUUUUGCUCGGCGGUUCGUUUAGGAAUCACCGGUGGU | – | – | 0.00788 | 0.00638
10 | UAUUCAUACGAAGGAUAUGGUUACAUGAGGAUCACCCAUGUAUGUAUAUUGAUCUAGUUAUUUAACCAGAAGGUCGGGUGUAAA | 0.0573 | 0.0913 | – | –
11 | GCAUGCAAGUAGAAGGACAGAUAUUUUGAUACUGUAGGAUAUGCAGAAUCAUAUCCACAUGAUAACAUGAGGAUCACCCAUGUA | 0.0116 | 0.01 | – | –
12 | UUAUGACCGUAAAUAAGGUUGUCGAAGGAUAUUACAGGAGUACGAUCACAUGAGGAUCACCCAUGUAAGAAGGUCGAUACGCUG | 0.017 | 0.0764 | – | –
13 | GGAUGAGAAACUCAUCCUUAACGAACAUGAGGAUCACCCAUGUAGGAUAUGCUACUCAAAGAGUAGCAGAAGGACAUGUGCCUU | 0.03 | 0.264 | – | –
14 | AAGCGAAAGCUAAAAUAUCUAUCAGAGGAUAUUUAUGAUACAUGAGGAUCACCCAUGUGGCACUGGGAGAAGGCUGAUAGAUAA | – | – | 0.0116 | 0.00615
15 | GGCUCAUUUACAUUAAUGUGCUGACAGGAUAUCCACGGCGGUUCCUACAUGAGGAUCACCCAUGUGGAGAAGGGUCGCUAAUGG | 0.0124 | 0.0189 | – | –
16 | AGUGGACAUGAGGAUCACCCAUGUAUGCUGGCAUGAGGAUAUCCGAUUCGUUUCGACUAAGGAGAAGGCAUAGCCC | – | – | 0.0972 | 0.0313
17 | UUAAUGUCAGGAUAUCUUAGGUGGGUGCGAAGAUUCAUUUUGGAGAAGGGACAUGAGGAUCACCCAUGUACCUU | 0.0187 | 0.0195 | – | –
18 | AGAUAGUGGUGAGGAUAUCAGAAUAGAAAGAAAUGAGAAGGCGCACAUGAGGAUCACCCAUGUGAGGUCUUGAGACUACAUGGU | 0.02 | 0.0221 | – | –

Row | Sequence | apparent Kd [1] [µM] | apparent Kd [2] [µM] | apparent Kd [3] [µM] | apparent Kd [4] [µM]
19 | UAUCAUUACACGAAGGAUAUCGAUAAUUGAACAUGAGGAUCACCCAUGUGAUAUAUUUUACAGUUCGAGAAGGUCGAGGGUGAAG | – | – | 0.0356 | 0.018
20 | GCCAUCGCAUGAGGAUAUGCUCGGGUUUCCCGAGCAGAAGGCAUGUCAAAAGACAUGAGGAUCACCCAUGUAGUUAAGAUGGCA | – | – | 0.122 | 0.00811
21 | CUAAAUCAUGUAGGAUAUGCGUGGCGAAGCUAUGCAGAAGGACAUGAGGAUCACCCAUGUCUUUCUGUCUGCGUACAGACGGAA | 0.0235 | 0.135 | – | –
22 | GUUAUUAUUAGUUCAUACUAUAAGAUAGAAGGUGAUUUAUUGACAUGAGGAUCACCCAUGUAAUUCAAGGAUAUGUAGAUACUC | – | – | 0.374 | 0.248
23 | GUGCAUGUGCGAACUAACCCACAUGAGGAUCACCCAUGUAGGAGAAGGGUCCGGAGGUGCCGUGGACAGGAUAUCCUACGCCUG | 0.0232 | 0.0309 | – | –
24 | CAGCGUACCAGAGGAUAUGAUUGUGGGUAAAGAGCGCUUAGGUGGCUACAUGAGGAUCACCCAUGUCAGAAGGCUGGAGUUCAA | 0.279 | 0.129 | – | –
25 | GGAUCGAGUGUGAGGAUAUGCUGGUCCUAAGAUCAGCAGAAGGCACAUGAGGAUCACCCAUGUGAAAACGGUCC | 0.026 | 0.182 | – | –
26 | UGUCAUUUACAGAAGGGUAGUUGGGUUAUACAUGAGGAUCACCCAUGUUAUACAGGAUAUGUGUAAAGUUAUUAUUAAAGUACA | 0.0301 | 0.036 | – | –
27 | GUGUUUGAUGAGGAUAUCGAUGUGGGUACAUAGCGAGAAGGCAUUACAUGAGGAUCACCCAUGUAGUGUGGGUU | 0.025 | 0.0567 | – | –
28 | GUGUACAGAGGAUAUACAUAAGCAUGGAAACAUGCUACUUCACAUGAGGAUCACCCAUGUAGAAGGCUGUACAC | 0.0145 | 0.0154 | – | –
29 | GUCCUUUCUGAGGAUAUUAUUUUUUUCGAUUGAUAAGAAGGCAGUACAUGAGGAUCACCCAUGUGGGUUGUCUG | 0.0268 | 0.0283 | – | –
30 | UGGCUGAGUCGAGGAUAUGAUCUUCAUAUAAUAACAUGAGGAUCACCCAUGUAUAAUUACAUGGAUCAGAAGGCGACUCAGCCA | – | – | – | 0.0381
31 | AGACUUGCAGGAUAUACAUGAGGAUCACCCAUGUAUGUAAACUUAUGCGGUGUGACCUGUAGAAGGGUAGGCGU | 0.0211 | 0.0242 | – | –
32 | GCAUCGUCGACUGAUAAUGAGCCUAGAAGGCGGACAUGAGGAUCACCCAUGUCUGAUCCUCGGCCCGAGGAUAUAGGUUAAUGA | 0.0121 | 0.00865 | – | –
33 | CUUUUGUGAGGAUAUUAGUAGUAAUUAAAUAAAAUUACUACUGAGAAGGCACAUGAGGAUCACCCAUGUUCCUC | 0.0339 | 0.158 | – | –
34 | AAAAAAAAAAUGCAGGAUAUGGGAAAAAAAACAUGAGGAUCACCCAUGUAAAAAAAAAAAAAAAACUAGAAGGGUAAAAAAAAAAA | – | – | 0.0803 | 0.0623
35 | ACAUGAGGAUCACCCAUGUAUACAUAGGAUAUUGGUGAUCAGGGAUGUUUUACAGGAUAUGUCUGCGAGAAGGAUGCAAGUACU | – | – | 0.178 | 0.0947
36 | CAGUACUGAGGAUAUACAUGAGGAUCACCCAUGUGGUCCAGCUAGGAAACUAGCACGUGUAGAAGGCAGUACUG | 0.0361 | 0.0565 | – | –

— the EternaBench riboswitch data
